2 compounds from ChEMBL document CHEMBL4257448, “Deciphering the origins of molecular toxicity of combretastatin A4 and its glycoconjugates: interactions with major drug transporters and their safety profiles in vitro and in vivo” (Medchemcomm, 2017) can be followed below.

In series [1] the target is T1, Solute carrier family 22 member 2 (Homo sapiens, UniProt O15244).
T1 sequence (O15244 whole entry): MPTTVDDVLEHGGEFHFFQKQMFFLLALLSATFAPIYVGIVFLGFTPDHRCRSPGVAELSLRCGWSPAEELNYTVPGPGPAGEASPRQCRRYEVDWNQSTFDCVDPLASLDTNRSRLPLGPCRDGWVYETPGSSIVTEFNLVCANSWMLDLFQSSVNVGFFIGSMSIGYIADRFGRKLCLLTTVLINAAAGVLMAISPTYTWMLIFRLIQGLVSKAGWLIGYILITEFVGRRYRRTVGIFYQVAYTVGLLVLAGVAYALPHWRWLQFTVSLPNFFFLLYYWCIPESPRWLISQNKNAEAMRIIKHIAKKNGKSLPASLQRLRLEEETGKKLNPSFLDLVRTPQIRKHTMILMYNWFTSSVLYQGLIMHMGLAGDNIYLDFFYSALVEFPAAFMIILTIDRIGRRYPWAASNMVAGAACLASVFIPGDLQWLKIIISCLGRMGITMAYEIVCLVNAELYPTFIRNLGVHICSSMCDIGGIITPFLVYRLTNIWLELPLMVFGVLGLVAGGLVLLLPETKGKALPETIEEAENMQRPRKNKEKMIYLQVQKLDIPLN
As to the kind of experiment: Inhibition of human OCT2 expressed in HEK293 cells assessed as Asp+ uptake after 10 mins by fluorescence assay. Format: cell-based. The note with it: for inhibition (INH): human, hek293, 10 min. In short, it runs like this: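 Stably transfected HEK293 cells (human OAT1, OAT3, OCT1, OCT2, OATP1B3, OATP2B1) and mock cells were assayed 16 h after seeding in HEPES uptake buffer, pH 7.2, with fluorescent probe ± compound. Incubation was 5 min for OAT1/3 and OATPs, and 10 min for OCT1/2. Reference inhibitors were probenecid (OATs), quinine (OCTs) and rifampicin (OATPs). Uptake was stopped with ice-cold PBS and cells were lysed in Tris/Triton. Fluorescence was normalised to BCA protein; triplicates, repeated 2–3 times.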

A short description of series [2]: Drug uptake in mock transfected HEK293 cells by HPLC-UV assay. Format: ADME, cell-based. The note with it: human.
Another series deals with SK-OV-3. As to the kind of experiment: Cytotoxicity against human SKOV3 cells assessed as reduction in cell viability up to 20 uM after 24 hrs by MTT assay. Type of series: functional, cell-based. The gist of the method:
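Cells were grown as adherent monolayers at 37 °C in 5% CO2: SKOV3 in advanced DMEM, DU145 and MB231 in RPMI-1640 with glutamine and 10% FBS. They were seeded at 2000–7500 cells/well, treated on day 1 for 24 h with drug in DMSO (final DMSO <0.1%), then given MTT at 0.83 mg mL−1 final overnight. After SDS/HCl lysis, A570 was read as percent of drug-free control; five replicate wells.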

The nature of series [3]: Cytotoxicity against HEK293FT cells assessed as reduction in cell viability up to 20 uM. To be noted: human. Format: cell-based.
Series [4] in a line: Ratio of CA4 aqueous solubility to test compound aqueous solubility. Format: physicochemical. To be noted: buffer.
Series [5] in a line: Drug uptake in mock transfected HEK293 cells in presence of OATP2B1 inhibitor rifampicin by HPLC-UV method. Type of series: ADME, cell-based. To be noted: human.
For series [6], the target named is T2, Solute carrier organic anion transporter family member 2B1 (Homo sapiens, UniProt O94956).
T2 sequence (O94956 whole entry): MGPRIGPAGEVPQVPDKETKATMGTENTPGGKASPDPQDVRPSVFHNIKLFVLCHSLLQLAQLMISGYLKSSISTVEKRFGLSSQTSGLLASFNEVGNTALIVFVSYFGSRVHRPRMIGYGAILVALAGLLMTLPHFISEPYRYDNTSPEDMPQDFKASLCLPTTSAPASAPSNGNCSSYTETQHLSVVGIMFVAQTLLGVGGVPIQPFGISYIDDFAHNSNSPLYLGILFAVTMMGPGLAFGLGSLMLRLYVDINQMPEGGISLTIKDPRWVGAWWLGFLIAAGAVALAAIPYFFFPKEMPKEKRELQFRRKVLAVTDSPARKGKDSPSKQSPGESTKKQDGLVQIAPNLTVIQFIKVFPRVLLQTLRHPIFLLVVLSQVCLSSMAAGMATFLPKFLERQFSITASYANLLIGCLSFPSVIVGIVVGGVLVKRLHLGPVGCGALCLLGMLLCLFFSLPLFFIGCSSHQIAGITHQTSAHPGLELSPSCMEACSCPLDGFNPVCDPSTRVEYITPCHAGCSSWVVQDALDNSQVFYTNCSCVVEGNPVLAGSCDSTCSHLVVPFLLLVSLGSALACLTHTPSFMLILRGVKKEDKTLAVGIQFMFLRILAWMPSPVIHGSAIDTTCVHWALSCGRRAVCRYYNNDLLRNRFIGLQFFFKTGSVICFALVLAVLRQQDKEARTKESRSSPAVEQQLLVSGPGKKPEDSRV
Kind of series: Substrate activity at human OATP2B1 expressed in HEK293 cells assessed as compound uptake by HPLC-UV method relative to control. Format: ADME, cell-based.

Another series deals with HT-29. As to the kind of experiment: […] for human HT-29 cells assessed as reduction in cell viability after 72 hrs by MTT assay. Format: functional. The gist of the method:
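HT29 cells were cultured in RPMI-1640 with glutamine and 10% FBS, seeded at 2000–7500 cells/well, and exposed for 72 h to drug in DMSO (final DMSO <0.1%). MTT was added at 0.83 mg mL−1 final and incubated overnight, then cells were lysed in SDS/HCl and read at 570 nm. Survival was expressed as percent of drug-free control; five replicate wells.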

The next series concerns Mus musculus. Kind of series: Ratio of compound MTD to CA4 MTD in ip dosed DBA/2 mouse assessed as reduction in 15% body weight administered as daily dose for 3 days. Format: ADME, organism-based. To be noted: in vivo, 72 h.
Series [7] has as its target T2, Solute carrier organic anion transporter family member 2B1. As to the kind of experiment: Substrate activity at human OATP2B1 expressed in HEK293 cells assessed as compound uptake in presence of OATP2B1 inhibitor rifampicin by HPLC-UV method. Type of series: ADME, cell-based.

pIC50: −log10 of the molar value. The source made the active and inactive calls. The calls are words filed in the database; no cut-off is given here.

For the compound `COc1ccc(/C=C\c2cc(OC)c(OC)c(OC)c2)cc1O` [COMBRETASTATIN A4], in [1], the pIC50 – broadly, −log10 of the IC50, conventionally taken in molar units – was 4.21 and the “inhibition (INH)” value is listed as “Dose-dependent effect”. In addition, in series [2], the Drug uptake entry is listed as “Active”. Moreover, the result with SK-OV-3 was Active. For the same compound, in [3], the Activity result is reported as “Toxic”.
As for `COc1ccc(/C=C\c2cc(OC)c(OC)c(OC)c2)cc1O[C@@H]1O[C@H](CO)[C@@H](O)[C@H](O)[C@H]1O`, the pIC50 in series [1] is below 3.70. Moreover, the “inhibition (INH)” value in [1] is on record as “Dose-dependent effect”. Moreover, the results for the Ratio (in series [4]; with Mus musculus) were 610 and 16, respectively. Besides, the values for the Drug uptake result in series [5], in series [6] and in [7] were “Active”, 60% and “Active”, respectively. In addition, the outcome in the series on SK-OV-3 was Active. In the series on HT-29, the “Ratio IC50” value was 9.59. Further, the Activity result in series [3] was “Toxic”.
